The values below come from the M2OR odorant receptor database.

Common to all, as to details: stereoisomer not certain
For experiment [1], the target named is T1, OR52N4 (Homo sapiens) (UniProt Q8NGI2).
T1 sequence (whole entry): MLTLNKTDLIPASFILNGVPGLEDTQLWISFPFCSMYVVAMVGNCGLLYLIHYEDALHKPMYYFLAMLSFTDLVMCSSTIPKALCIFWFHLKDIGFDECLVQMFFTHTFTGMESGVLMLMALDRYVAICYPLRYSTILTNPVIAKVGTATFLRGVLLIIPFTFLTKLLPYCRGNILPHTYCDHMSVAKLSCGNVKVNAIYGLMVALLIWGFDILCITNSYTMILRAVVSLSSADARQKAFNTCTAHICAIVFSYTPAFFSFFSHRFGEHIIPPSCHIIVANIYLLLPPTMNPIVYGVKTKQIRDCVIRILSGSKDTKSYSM
An outline of the steps:
(§1)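 Transient luciferase assays in mammalian cell lines were common, though methods varied by source. The values come from published papers and their supplementary material, with extra details from the original authors when needed. Responsive refers to a measured signal the original authors judged statistically different from baseline, and non-responsive (inactive) to the remainder.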

Experiment [2] has as its target T2, OR52N5 (Homo sapiens) (UniProt Q8NH56).
T2 sequence (whole entry): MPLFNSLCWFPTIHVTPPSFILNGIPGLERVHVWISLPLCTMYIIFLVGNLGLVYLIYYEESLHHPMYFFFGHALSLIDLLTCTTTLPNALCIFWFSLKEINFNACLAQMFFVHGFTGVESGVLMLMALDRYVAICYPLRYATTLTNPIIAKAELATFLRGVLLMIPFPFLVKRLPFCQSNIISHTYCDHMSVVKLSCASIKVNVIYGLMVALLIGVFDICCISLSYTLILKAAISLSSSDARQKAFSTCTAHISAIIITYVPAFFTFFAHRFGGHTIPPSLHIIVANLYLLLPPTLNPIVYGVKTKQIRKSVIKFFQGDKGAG
In short, it runs like this:
as §1

Experiment [3] concerns the target T3, OR52R1 (Homo sapiens) (UniProt Q8NGF1).
T3 sequence (whole entry): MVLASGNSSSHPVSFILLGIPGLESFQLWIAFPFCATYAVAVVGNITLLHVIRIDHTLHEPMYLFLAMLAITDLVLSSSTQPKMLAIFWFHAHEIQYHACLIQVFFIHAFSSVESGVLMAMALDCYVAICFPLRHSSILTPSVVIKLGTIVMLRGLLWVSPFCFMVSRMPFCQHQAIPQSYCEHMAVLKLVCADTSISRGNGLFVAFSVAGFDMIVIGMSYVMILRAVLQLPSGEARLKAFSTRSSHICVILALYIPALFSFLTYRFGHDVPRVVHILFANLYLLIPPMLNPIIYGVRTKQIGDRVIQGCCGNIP
An outline of the steps: as §1

The target in experiment [4] is T4, OR52W1 (Homo sapiens) (UniProt Q6IF63).
T4 sequence (whole entry): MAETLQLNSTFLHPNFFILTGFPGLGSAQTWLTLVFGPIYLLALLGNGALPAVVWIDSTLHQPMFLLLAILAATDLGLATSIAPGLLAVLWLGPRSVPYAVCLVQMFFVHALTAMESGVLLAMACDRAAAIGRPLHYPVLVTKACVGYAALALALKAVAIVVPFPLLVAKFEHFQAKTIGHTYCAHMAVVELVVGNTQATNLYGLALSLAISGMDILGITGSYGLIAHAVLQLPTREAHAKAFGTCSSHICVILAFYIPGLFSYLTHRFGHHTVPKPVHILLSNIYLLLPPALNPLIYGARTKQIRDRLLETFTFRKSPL
In short, it runs like this:
as §1

The target in experiment [5] is OR52Z1P (Homo sapiens) (UniProt P0C646). An outline of the steps:
as §1

In experiment [6] the target is T5, OR56A1 (Homo sapiens) (UniProt Q8NGH5).
T5 sequence (whole entry): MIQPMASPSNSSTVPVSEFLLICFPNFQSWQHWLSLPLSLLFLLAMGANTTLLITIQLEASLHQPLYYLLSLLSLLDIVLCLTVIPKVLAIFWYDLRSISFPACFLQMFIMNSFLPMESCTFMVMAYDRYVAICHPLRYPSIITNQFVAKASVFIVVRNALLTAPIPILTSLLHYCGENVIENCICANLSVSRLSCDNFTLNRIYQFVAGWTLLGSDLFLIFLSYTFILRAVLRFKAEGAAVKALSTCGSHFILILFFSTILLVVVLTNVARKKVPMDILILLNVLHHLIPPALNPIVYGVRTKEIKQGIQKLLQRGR
An outline of the steps:
as §1

Experiment [7] addresses T6, OR56A3 (Homo sapiens) (UniProt Q8NH54).
T6 sequence (whole entry): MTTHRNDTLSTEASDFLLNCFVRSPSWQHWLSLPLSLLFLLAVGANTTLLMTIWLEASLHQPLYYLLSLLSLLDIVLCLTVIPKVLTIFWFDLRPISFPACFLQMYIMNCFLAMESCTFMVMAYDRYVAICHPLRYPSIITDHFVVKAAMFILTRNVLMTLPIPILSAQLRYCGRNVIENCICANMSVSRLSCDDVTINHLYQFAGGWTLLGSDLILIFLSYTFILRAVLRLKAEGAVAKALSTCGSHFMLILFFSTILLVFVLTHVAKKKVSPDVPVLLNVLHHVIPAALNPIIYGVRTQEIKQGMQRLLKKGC
In short, it runs like this: as §1

Experiment [8] addresses T7, OR56A4 (Homo sapiens) (UniProt Q8NGH8).
T7 sequence (whole entry): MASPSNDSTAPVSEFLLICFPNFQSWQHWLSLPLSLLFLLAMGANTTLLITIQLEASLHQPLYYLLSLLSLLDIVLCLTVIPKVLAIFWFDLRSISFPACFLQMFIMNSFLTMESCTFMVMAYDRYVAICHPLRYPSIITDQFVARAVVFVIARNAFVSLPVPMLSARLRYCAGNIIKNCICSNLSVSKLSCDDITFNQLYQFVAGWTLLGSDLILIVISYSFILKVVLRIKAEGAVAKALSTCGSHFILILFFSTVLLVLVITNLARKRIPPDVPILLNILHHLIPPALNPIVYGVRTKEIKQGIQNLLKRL
An outline of the steps:
as §1

Experiment [9] has as its target T8, OR56A5 (Homo sapiens) (UniProt P0C7T3).
T8 sequence (whole entry): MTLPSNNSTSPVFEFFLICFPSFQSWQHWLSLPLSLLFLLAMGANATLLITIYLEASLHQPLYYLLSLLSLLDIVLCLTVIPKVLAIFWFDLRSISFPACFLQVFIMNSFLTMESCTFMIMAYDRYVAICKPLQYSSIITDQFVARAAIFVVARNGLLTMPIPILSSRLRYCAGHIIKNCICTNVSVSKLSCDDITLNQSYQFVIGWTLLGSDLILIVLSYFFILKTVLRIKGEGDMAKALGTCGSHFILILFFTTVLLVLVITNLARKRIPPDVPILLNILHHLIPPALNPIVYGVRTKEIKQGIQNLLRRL
In short, it runs like this:
as §1

Experiment [10] deals with T9, OR56B1 (Homo sapiens) (UniProt Q8NGI3).
T9 sequence (whole entry): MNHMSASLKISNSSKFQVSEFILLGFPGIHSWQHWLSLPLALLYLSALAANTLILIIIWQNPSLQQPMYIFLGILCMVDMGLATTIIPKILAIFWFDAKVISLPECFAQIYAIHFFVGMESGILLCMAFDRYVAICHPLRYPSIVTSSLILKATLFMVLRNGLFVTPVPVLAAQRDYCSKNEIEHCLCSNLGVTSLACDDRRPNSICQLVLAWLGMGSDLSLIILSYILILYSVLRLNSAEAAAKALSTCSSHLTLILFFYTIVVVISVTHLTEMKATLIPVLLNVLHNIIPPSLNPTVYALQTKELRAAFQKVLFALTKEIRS
An outline of the steps: as §1

Experiment [11] has as its target T10, OR56B4 (Homo sapiens) (UniProt Q8NH76).
T10 sequence (whole entry): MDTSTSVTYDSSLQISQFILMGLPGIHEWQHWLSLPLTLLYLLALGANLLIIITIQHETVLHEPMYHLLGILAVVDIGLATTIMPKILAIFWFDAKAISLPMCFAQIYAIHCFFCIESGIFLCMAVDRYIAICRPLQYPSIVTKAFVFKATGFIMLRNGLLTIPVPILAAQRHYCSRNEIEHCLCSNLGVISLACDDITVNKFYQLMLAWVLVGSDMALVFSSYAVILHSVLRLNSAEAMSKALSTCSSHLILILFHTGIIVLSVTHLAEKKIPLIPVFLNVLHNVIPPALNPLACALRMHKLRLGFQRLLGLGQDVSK
In short, it runs like this: as §1

The target in experiment [12] is T11, OR5A1 (Homo sapiens) (UniProt Q8NGJ0).
T11 sequence (whole entry): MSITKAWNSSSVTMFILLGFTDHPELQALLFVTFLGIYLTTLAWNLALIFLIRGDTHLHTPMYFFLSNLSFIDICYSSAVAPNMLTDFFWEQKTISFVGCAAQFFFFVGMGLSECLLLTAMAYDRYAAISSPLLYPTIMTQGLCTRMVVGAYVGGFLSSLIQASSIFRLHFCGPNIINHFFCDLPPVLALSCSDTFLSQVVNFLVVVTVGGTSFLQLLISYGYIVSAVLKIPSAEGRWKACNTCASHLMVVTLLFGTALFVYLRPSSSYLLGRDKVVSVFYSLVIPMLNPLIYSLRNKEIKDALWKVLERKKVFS
In short, it runs like this: as §1

The target of experiment [13] is T12, OR5A2 (Homo sapiens) (UniProt Q8NGI9).
T12 sequence (whole entry): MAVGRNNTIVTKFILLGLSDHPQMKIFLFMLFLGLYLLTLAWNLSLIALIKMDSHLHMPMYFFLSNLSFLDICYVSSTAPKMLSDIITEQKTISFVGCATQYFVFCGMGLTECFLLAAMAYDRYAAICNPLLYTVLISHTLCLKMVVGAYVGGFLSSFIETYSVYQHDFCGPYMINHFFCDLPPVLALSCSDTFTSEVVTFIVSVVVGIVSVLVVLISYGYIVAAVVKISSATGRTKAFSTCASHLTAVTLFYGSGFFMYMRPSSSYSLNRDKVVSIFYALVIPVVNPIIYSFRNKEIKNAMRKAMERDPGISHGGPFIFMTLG
In short, it runs like this:
as §1

The target of experiment [14] is OR5AC1 (Homo sapiens) (UniProt P0C628). An outline of the steps:
as §1

The target in experiment [15] is T13, OR5AC2 (Homo sapiens) (UniProt Q9NZP5).
T13 sequence (whole entry): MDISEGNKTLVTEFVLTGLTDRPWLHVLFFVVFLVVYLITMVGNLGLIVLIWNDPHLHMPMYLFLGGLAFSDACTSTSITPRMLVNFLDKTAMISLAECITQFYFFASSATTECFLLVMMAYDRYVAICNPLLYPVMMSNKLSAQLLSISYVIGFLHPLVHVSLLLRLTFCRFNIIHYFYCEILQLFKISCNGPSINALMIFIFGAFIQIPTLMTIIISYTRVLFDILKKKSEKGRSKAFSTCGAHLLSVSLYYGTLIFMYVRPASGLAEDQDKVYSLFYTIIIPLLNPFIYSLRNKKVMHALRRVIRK
In short, it runs like this:
as §1

The target of experiment [16] is T14, OR5AK2 (Homo sapiens) (UniProt Q8NH90).
T14 sequence (whole entry): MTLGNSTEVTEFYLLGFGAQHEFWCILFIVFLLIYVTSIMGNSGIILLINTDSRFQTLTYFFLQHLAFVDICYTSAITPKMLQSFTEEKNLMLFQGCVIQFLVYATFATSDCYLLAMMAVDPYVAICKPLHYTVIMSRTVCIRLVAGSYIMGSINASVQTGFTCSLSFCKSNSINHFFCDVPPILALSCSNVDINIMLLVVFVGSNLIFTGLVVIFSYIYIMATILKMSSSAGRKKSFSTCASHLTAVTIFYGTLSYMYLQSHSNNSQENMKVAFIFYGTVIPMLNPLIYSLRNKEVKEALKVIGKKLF
An outline of the steps:
as §1

For experiment [17], the target named is OR5AL1 (Homo sapiens) (UniProt P0C617). An outline of the steps: as §1
In experiment [18] the target is T15, OR5AN1 (Homo sapiens) (UniProt Q8NGI8).
T15 sequence (whole entry): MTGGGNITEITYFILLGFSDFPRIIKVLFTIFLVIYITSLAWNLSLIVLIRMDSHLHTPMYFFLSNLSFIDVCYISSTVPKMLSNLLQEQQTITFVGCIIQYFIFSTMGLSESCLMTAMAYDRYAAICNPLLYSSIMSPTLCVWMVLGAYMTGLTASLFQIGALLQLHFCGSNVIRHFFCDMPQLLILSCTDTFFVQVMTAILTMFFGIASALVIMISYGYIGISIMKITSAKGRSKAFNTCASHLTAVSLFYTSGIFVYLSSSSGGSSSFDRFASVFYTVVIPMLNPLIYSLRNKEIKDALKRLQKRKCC
In short, it runs like this: as §1

Experiment [19] deals with T16, OR5AP2 (Homo sapiens) (UniProt Q8NGF4).
T16 sequence (whole entry): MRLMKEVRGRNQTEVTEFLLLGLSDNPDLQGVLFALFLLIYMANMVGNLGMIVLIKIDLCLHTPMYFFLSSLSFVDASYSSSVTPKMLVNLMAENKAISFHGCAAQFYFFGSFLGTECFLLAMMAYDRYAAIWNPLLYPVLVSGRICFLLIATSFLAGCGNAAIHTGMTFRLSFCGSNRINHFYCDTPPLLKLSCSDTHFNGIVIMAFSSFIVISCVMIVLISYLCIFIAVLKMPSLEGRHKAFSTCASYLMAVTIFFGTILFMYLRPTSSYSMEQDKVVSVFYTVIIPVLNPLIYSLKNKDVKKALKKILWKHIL
An outline of the steps:
as §1

Chain of OR5AL1 (Homo sapiens) (P0C617 whole entry): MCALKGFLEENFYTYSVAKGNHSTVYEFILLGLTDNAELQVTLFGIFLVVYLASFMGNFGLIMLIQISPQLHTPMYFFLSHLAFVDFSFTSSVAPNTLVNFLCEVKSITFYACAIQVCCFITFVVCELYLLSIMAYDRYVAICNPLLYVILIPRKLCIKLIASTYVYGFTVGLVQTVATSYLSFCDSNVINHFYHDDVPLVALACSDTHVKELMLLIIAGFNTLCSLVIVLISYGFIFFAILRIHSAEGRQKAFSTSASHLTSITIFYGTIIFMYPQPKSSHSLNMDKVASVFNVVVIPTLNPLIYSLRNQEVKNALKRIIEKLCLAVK
Chain of OR5AC1 (Homo sapiens) (P0C628 whole entry): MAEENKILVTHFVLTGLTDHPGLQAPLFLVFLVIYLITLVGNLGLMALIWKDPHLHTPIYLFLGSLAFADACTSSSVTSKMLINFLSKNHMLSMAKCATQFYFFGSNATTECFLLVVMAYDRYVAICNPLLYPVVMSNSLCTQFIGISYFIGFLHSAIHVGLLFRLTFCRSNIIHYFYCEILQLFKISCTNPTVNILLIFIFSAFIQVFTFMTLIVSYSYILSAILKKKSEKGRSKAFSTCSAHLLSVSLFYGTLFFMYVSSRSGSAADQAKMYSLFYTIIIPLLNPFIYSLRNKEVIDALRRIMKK
Chain of OR52Z1P (Homo sapiens) (P0C646 whole entry): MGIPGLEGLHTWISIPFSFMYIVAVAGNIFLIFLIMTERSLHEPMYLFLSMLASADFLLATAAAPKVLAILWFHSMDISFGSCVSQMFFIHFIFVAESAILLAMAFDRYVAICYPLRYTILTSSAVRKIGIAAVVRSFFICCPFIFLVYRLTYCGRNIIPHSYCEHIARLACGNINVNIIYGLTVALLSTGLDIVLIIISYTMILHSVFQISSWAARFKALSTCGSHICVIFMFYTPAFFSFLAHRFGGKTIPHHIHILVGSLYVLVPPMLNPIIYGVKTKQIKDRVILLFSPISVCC

As to `CC(=O)c1c(C)c([N+](=O)[O-])c(C(C)(C)C)c([N+](=O)[O-])c1C`, the “odorant receptor agonist call” value in experiment [1], in experiment [2], in experiment [3], in experiment [4], in experiment [5] and in experiment [6] was “inactive” throughout. For the same molecule, the “odorant receptor agonist call” value in experiment [7], in [8], in experiment [9], in [10], in experiment [11] and in [12] was “inactive” in each case. Besides, the “odorant receptor agonist call” value in experiment [13], in experiment [14], in [15], in experiment [16], in [17] and in experiment [19] was “inactive” each time. The “odorant receptor agonist call” value in experiment [18] was “active”.
